Data reported in ChEMBL document CHEMBL3414514, “Synthesis and pharmacological evaluation of novel bisindole derivatives bearing oximes moiety: identification of novel proapoptotic agents” (Eur J Med Chem, 2015).

Key:
NCI-H460 = assay: Cytotoxicity against human NCI-H460 cells after 2 days by MTT assay; assay type: functional, cell-based; details: NCI-H460, 48 h
Outline: (§1)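 Cells grown in medium with 10% heat-inactivated FBS at 37 C under 5% CO2. Compounds dissolved in medium with 1% DMSO; controls received 1% DMSO. After 2 days, MTT (10 mg/mL) added for 4 h, formazan dissolved in DMSO and absorbance read at 570/630 nm. Survival taken relative to negative control; IC50 by Bliss method (n = 5), at least three independent experiments.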

A549 = assay: Cytotoxicity against human A549 cells after 2 days by MTT assay; assay type: functional, cell-based; details: A549, 48 h; outline: as §1
MGC-803 = assay: Cytotoxicity against human MGC803 cells after 2 days by MTT assay; assay type: functional, cell-based; details: MGC-803, 48 h; outline: as §1
HUVEC = assay: Cytotoxicity against human HUVEC cells after 2 days by MTT assay; assay type: cell-based; details: 48 h; outline: as §1
[1] = Cytotoxicity against human SKOV3 cells after 2 days by MTT assay; assay type: functional, cell-based; details: SK-OV-3, 48 h; outline: as §1
[2] = Cytotoxicity against human T24 cells after 2 days by MTT assay; assay type: functional, cell-based; details: T-24, 48 h; outline: as §1
HepG2 = assay: Cytotoxicity against human HepG2 cells after 2 days by MTT assay; assay type: functional, cell-based; details: HepG2, 48 h; outline: as §1
[3] = Cytotoxicity against human SPCA2 cells after 2 days by MTT assay; assay type: functional, cell-based; details: SPCA2, 48 h; outline: as §1

Row | SMILES | IC50 (NCI-H460) [µM] | IC50 (A549) [µM] | IC50 (MGC-803) [µM] | IC50 (HUVEC) [µM] | IC50 [1] [µM] | IC50 [2] [µM] | IC50 (HepG2) [µM] | IC50 [3] [µM]
1 | Cc1ccc(CO/N=C2/C(c3c[nH]c4ccc(F)cc34)=Nc3ccc(F)cc32)cc1 | 12 | 13.6 | 20.8 | > 100 | 11.3 | 20 | 19.6 | 11
2 | FC(F)(F)c1ccc(CO/N=C2/C(c3c[nH]c4ccccc34)=Nc3ccccc32)cc1 | 24.1 | 21.9 | 30.6 | > 100 | 24.2 | 18.9 | 22.3 | 21.2
3 | Cc1ccc2c(c1)/C(=N\O)C(c1c[nH]c3ccc(C)cc13)=N2 | 18.3 | 11.2 | 9.47 | > 100 | 11.1 | 8.78 | 10.7 | 19.6
4 | O/N=C1/C(c2c[nH]c3cc(F)ccc23)=Nc2cc(F)ccc21 | 22.2 | 21.3 | 22.1 | > 100 | 16.4 | 11.7 | 13.8 | 10
5 | Fc1ccc2c(c1)N=C(c1c[nH]c3cc(F)ccc13)/C2=N/OCc1ccccc1 | 19.4 | 15.7 | 21.9 | > 100 | 15.6 | 13.3 | 24.1 | 20.2
6 | O=[N+]([O-])c1ccc2c(c1)/C(=N\O)C(c1c[nH]c3ccc([N+](=O)[O-])cc13)=N2 | 11.5 | 10.4 | 10.8 | > 100 | 10.7 | 13.2 | 8.25 | 11.2
7 | C=CCO/N=C1/C(c2c[nH]c3ccccc23)=Nc2ccccc21 | 24.5 | 30.9 | 24.3 | > 100 | 26.7 | 32.1 | 31.3 | 26.9
8 | CC(=O)Nc1ccc2c(c1)/C(=N\O)C(c1c[nH]c3ccc(NC(C)=O)cc13)=N2 | 30.2 | 21.9 | 17.9 | > 100 | 21.2 | 16.8 | 28.2 | 27.8
9 | O/N=C1/C(c2c[nH]c3ccccc23)=Nc2ccccc21 | 22.5 | 21.8 | 20.6 | > 100 | 15.9 | 27.4 | 20.4 | 20.4
10 | Cc1cccc2c1N=C(c1c[nH]c3c(C)cccc13)/C2=N/O | 31.4 | 17.5 | 16.9 | > 100 | 48 | 23.5 | 15.6 | 24.3
11 | Fc1ccc2c(c1)/C(=N\OCc1ccccc1)C(c1c[nH]c3ccc(F)cc13)=N2 | 12 | 10.5 | 21.3 | > 100 | 12.3 | 12.5 | 17.3 | 13.3
12 | Cc1cccc2c1N=C(c1c[nH]c3c(C)cccc13)/C2=N/OCc1cccc(F)c1 | 16.8 | 23.3 | 31.9 | > 100 | 17.3 | 21.2 | 34.1 | 20.4
13 | Fc1ccc(CO/N=C2/C(c3c[nH]c4ccccc34)=Nc3ccccc32)c(Cl)c1 | 21.9 | 21.4 | 18.5 | > 100 | 37.6 | 20 | 25.4 | 19.5
14 | Cc1ccc(CO/N=C2/C(c3c[nH]c4ccccc34)=Nc3ccccc32)cc1 | 29.8 | 22.4 | 22.8 | > 100 | 32.4 | 23.5 | 19.1 | 25.4
15 | Cc1cccc2c1/C(=N\O)C(c1c[nH]c3cccc(C)c13)=N2 | 24.2 | 44.9 | 25 | > 100 | 27 | 15 | 21.3 | 42.2
16 | O/N=C1/C(c2c[nH]c3ccc(OCc4ccccc4)cc23)=Nc2ccc(OCc3ccccc3)cc21 | 16.6 | 19.5 | 14.5 | > 100 | 17.6 | 11.8 | 19 | 12
17 | c1ccc2c(c1)N=C(c1c[nH]c3ccccc13)/C2=N/OCC1CC1 | 40.9 | 36.7 | 29.9 | > 100 | 32.3 | 35.4 | 32.1 | 33.8

Row | SMILES | IC50 (NCI-H460) [µM] | IC50 (A549) [µM] | IC50 (MGC-803) [µM] | IC50 (HUVEC) [µM] | IC50 [1] [µM] | IC50 [2] [µM] | IC50 (HepG2) [µM] | IC50 [3] [µM]
18 | N#Cc1ccc2c(c1)/C(=N\OCc1ccccc1)C(c1c[nH]c3ccc(C#N)cc13)=N2 | 14.5 | 14.2 | 15.5 | > 100 | 16.6 | 18.6 | 25.1 | 19.3
19 | N#Cc1cccc2c1/C(=N\O)C(c1c[nH]c3cccc(C#N)c13)=N2 | 18.8 | 33.6 | 35.4 | > 100 | 30.6 | 19.4 | 40.5 | 30.9
20 | Fc1ccc(CO/N=C2/C(c3c[nH]c4ccccc34)=Nc3ccccc32)cc1 | 20.7 | 27 | 33 | > 100 | 29 | 23.1 | 35.5 | 25.9
21 | COc1ccc2c(c1)/C(=N\OCc1ccc(F)cc1Cl)C(c1c[nH]c3ccc(OC)cc13)=N2 | 13 | 19.1 | 16.1 | > 100 | 12.2 | 12.4 | 24.1 | 11.1
22 | O=c1[nH]cc(F)c(=O)[nH]1 [FLUOROURACIL] | 46.1 | 38.2 | – | – | 27.3 | 40.6 | 32 | 44.1
23 | COC(=O)c1ccc2c(c1)N=C(c1c[nH]c3cc(C(=O)OC)ccc13)/C2=N/O | 20.8 | 25.9 | 29.8 | > 100 | 26.8 | 14.3 | 20.8 | 27.2
24 | Clc1cccc(CO/N=C2/C(c3c[nH]c4ccc(Br)cc34)=Nc3ccc(Br)cc32)c1 | 14.6 | 12.9 | 7.6 | > 100 | 14.1 | 9.34 | 13.3 | 13.5
25 | CCCCO/N=C1/C(c2c[nH]c3ccccc23)=Nc2ccccc21 | 42.2 | 37 | 23.3 | > 100 | 46 | 35.2 | 33.6 | 29.2
26 | N#Cc1ccc2c(c1)/C(=N\O)C(c1c[nH]c3ccc(C#N)cc13)=N2 | 14.3 | 14.9 | 18.4 | > 100 | 25.9 | 28.4 | 30.1 | 19.2
27 | Cc1cccc2c1N=C(c1c[nH]c3c(C)cccc13)/C2=N/OCc1cccc(Cl)c1 | 23.1 | 31.9 | 26.4 | > 100 | 26.5 | 17.6 | 22.8 | 18.2
28 | Cc1ccc(CO/N=C2/C(c3c[nH]c4ccc(Br)cc34)=Nc3ccc(Br)cc32)cc1 | 10.6 | 13.3 | 31.2 | > 100 | 7.22 | 21.4 | 20.4 | 15.1
29 | c1ccc(CO/N=C2/C(c3c[nH]c4ccccc34)=Nc3ccccc32)cc1 | 22 | 19.3 | 15.4 | > 100 | 16.9 | 12.2 | 19.5 | 21.4
30 | O/N=C1/C(c2c[nH]c3ccc(Br)cc23)=Nc2ccc(Br)cc21 | 18.9 | 16.2 | 13.2 | > 100 | 19.2 | 12.5 | 14.3 | 11.6
31 | FC(F)(F)c1ccc(CO/N=C2/C(c3c[nH]c4ccc(Br)cc34)=Nc3ccc(Br)cc32)cc1 | 11.2 | 8.45 | 11.1 | > 100 | 10.2 | 9.88 | 11.1 | 12.4
32 | O/N=C1/C(c2c[nH]c3ccc(F)cc23)=Nc2ccc(F)cc21 | 12.8 | 11.9 | 12.3 | > 100 | 9.89 | 10.1 | 9.31 | 13.7
33 | COC(=O)c1ccc2c(c1)/C(=N\O)C(c1c[nH]c3ccc(C(=O)OC)cc13)=N2 | 14 | 20.5 | 22.4 | > 100 | 15.6 | 11.5 | 15.3 | 14.9
34 | Nc1ccc2c(c1)/C(=N\O)C(c1c[nH]c3ccc(N)cc13)=N2 | 20.2 | 14.8 | 13.2 | > 100 | 17.5 | 9.38 | 18.5 | 16.7
